Reference: ChEMBL document CHEMBL1144563 (Bioorg Med Chem, 2007)

How the values were obtained:
Mus musculus [1] = experiment: Antagonism of nicotine-induced effect in mouse at 20 mg/kg, sc by hot plate assay; assay type: functional; design: scale not given: the % may be the effect or the level left; details: route subcutaneous
Procedure, shortened: (§1)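 Hot plate held at 55.0 C, mice in a 10 cm glass cylinder. Two control latencies taken at least 10 min apart (normal 8–12 s). Latency scored at jump or paw lick. %MPE = (test−control)/(40−control)×100. Analog given s.c. before nicotine; at least 8 mice per dose; % effect at highest dose.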

Mus musculus [2] = experiment: Antagonism of nicotine-induced antinociceptive effect in sc dosed mouse by tail flick assay; assay type: functional
Procedure, shortened: (§2)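 Mice given saline or analog s.c. at varied times before nicotine; tail-flick tested 5 min after nicotine. Baseline latency 2–4 s, cutoff 10 s. %MPE = (test−control)/(10−control)×100. 8–12 mice per dose, at least 4 doses; AD50 with confidence limits from dose-response, or % effect at top dose.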

Mus musculus [3] = experiment: Antagonism of nicotine-induced seizures in sc dosed ICR mouse; assay type: functional
Procedure, shortened: (§3)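 Mice given saline or analog s.c. 10 min before nicotine. Percentage of animals seizing recorded. Dose-response from at least 4 doses with at least 8 mice per dose; AD50 with confidence limits, or % effect at highest dose.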

[4] = Displacement of [3H]epibatidine from nAChRalpha, beta in rat cerebral cortex; assay type: tissue-based
Procedure, shortened: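 Washed male rat cerebral cortex homogenate, 3 mg wet weight, in 50 mM Tris pH 7.4 with NaCl, KCl, CaCl2 and MgCl2. 0.5 nM [3H]epibatidine with 10–12 compound concentrations, 1% DMSO final; 300 μM (–)-nicotine defined nonspecific binding. Incubated 4 h at room temperature, then filtered on PEI-soaked GF/B and counted. Nonlinear fit, at least three experiments.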

[5] = molecular target: Neuronal acetylcholine receptor subunit alpha-7 (Rattus norvegicus, UniProt Q05941); experiment: Displacement of [125I]iodoMLA from alpha-7 nAChR in rat cerebral cortex; assay type: tissue-based
Chain of Neuronal acetylcholine receptor subunit alpha-7 (Q05941 whole entry): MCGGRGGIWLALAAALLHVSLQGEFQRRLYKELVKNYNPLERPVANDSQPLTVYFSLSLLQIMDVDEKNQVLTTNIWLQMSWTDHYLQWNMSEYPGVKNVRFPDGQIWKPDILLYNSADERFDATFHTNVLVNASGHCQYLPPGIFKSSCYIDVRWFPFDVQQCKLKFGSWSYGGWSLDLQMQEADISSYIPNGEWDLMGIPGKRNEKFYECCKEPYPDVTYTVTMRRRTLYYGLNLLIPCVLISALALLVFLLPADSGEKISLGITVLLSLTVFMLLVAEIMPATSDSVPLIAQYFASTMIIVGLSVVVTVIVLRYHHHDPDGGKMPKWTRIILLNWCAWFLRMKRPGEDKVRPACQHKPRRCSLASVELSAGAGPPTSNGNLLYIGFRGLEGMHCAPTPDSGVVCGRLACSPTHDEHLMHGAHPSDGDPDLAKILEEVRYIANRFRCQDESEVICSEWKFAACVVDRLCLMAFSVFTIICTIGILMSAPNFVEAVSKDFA

Mus musculus [6] = experiment: Antagonism of nicotine-induced seizures in ICR mouse at 50 mg/kg, sc; assay type: functional; design: scale not given: the % may be the effect or the level left; details: route subcutaneous; procedure, shortened: as §3
Mus musculus [7] = experiment: Antagonism of nicotine-induced effect in mouse at 30 mg/kg, sc by hot plate assay; assay type: functional; design: scale not given: the % may be the effect or the level left; details: route subcutaneous; procedure, shortened: as §1
Mus musculus [8] = experiment: Antagonism of nicotine-induced antinociceptive effect in mouse at 30 mg/kg, sc by tail flick assay; assay type: functional; design: scale not given: the % may be the effect or the level left; details: route subcutaneous; procedure, shortened: as §2

| SMILES | Activity (Mus musculus [1]) [%] | AD50 (Mus musculus [2]) [mg/kg] | AD50 (Mus musculus [3]) [mg/kg] | Ki [4] [nM] | Ki [5] [nM] | Activity (Mus musculus [6]) [%] | Activity (Mus musculus [7]) [%] | Activity (Mus musculus [8]) [%] |
| --- | --- | --- | --- | --- | --- | --- | --- | --- |
| CCN1C[C@]2(COC(=O)c3ccccc3N3C(=O)C[C@H](C)C3=O)CC[C@H](OC)[C@@]34[C@@H]5C[C@H]6[C@H](OC)[C@@H]5[C@](O)(C[C@@H]6OC)[C@](O)([C@@H](OC)[C@H]23)[C@@H]14 [METHYLLYCACONITINE] | 15 | 12 | 2 | 739 | – | – | – | – |
| CCN1C[C@]2(COC(=O)c3ccccc3N3C(=O)CC(C)(C)C3=O)CC[C@H](OC)C34C2[C@H](OC)[C@](O)(C13)[C@@]1(O)C[C@H](OC)[C@H]2C[C@@H]4[C@@H]1[C@H]2OC | 13 | 1.8 | 10 | 602 | 1.78 | – | – | – |
| CCN1C[C@]2(COC(=O)c3ccccc3N3C(=O)C[C@@H](C)C3=O)CC[C@H](OC)[C@@]34[C@@H]5C[C@H]6[C@H](OC)[C@@H]5[C@](O)(C[C@@H]6OC)[C@](O)([C@@H](OC)[C@H]23)[C@@H]14 | – | – | – | 352 | – | 40 | 0 | 10 |
| CCN1C[C@]2(COC(=O)c3ccccc3N3C(=O)C(C)[C@H](C)C3=O)CC[C@H](OC)C34C2[C@H](OC)[C@](O)(C13)[C@@]1(O)C[C@H](OC)[C@H]2C[C@@H]4[C@@H]1[C@H]2OC (stereo partly drawn) | 25 | 7 | – | 321 | 2.46 | 0 | – | – |
